The nature of data set [1]: Inhibition of rat brain sodium/potassium-transporting ATPase after 10 mins in presence of Mg2+ and Na+. The settings on record: read-out: I50. An outline of the steps:
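Rat brain Na+,K+-ATPase. The steroid was added to enzyme medium lacking K+ and preincubated 10 min, then KCl was added to start Na+,K+-ATPase activity. Basal activity from tubes with Mg2+ and Na+ only was subtracted from activity with Mg2+, Na+ and K+. I50 (M) is from two to four runs.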

Data set [2] in a line: Inhibition of rat brain sodium/potassium-transporting ATPase in presence of Mg2+ and Na+. The settings on record: read-out: I50. In outline: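 Rat brain Na+,K+-ATPase assayed with no preincubation of steroid and enzyme. Na+,K+-dependent activity was taken as activity with Mg2+, Na+ and K+ minus basal activity from tubes with Mg2+ and Na+ only. I50 (M) is from two to four runs.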

Another data set is filed under the species Cavia porcellus. Briefly: Inotropic activity at guinea pig left atria sodium/potassium-transporting ATPase up to 10^-4 M.
Data set [3] in a line: Solubility of the compound in propylene glycol. Format: physicochemical.

Calls of active or inactive are those of the source. The rule behind the calls is not given here. Some results are limits rather than exact numbers.

As to `C=C1C(=O)OC[C@H]1[C@H]1CC=C2[C@@H]3CC[C@@H]4C[C@@H](O)CC[C@]4(C)[C@H]3CC[C@@]21C`, the IC50 in data set [1] and in data set [2] was > 100000 nM each time. Besides, the outcome in the data set filed under Cavia porcellus was inactive. In data set [3], the solubility result is given as “Insoluble”.

Regarding `C[C@@H]1O[C@@H](O[C@H]2C[C@@H](O)[C@]3(CO)[C@H]4[C@H](O)C[C@]5(C)[C@@H](C6=CC(=O)OC6)CC[C@]5(O)[C@@H]4CC[C@]3(O)C2)[C@H](O)[C@H](O)[C@H]1O` [OUABAIN], the IC50 in data set [1] worked out at 40 nM; in data set [2], 500 nM.

For `C=C1C(=O)OC[C@@H]1[C@H]1CC=C2[C@@H]3CC[C@@H]4C[C@@H](O)CC[C@]4(C)[C@H]3CC[C@@]21C`, in the data set filed under Cavia porcellus, the result was inactive. Also, the solubility result in data set [3] is given as “Insoluble”.

Turning to `C[C@]12CC[C@H](O)C[C@H]1CC[C@H]1C3=CC[C@H](C4=CC(=O)OC4)[C@@]3(C)CC[C@@H]12`, the IC50 stood at 40000 nM in data set [1] and 63000 nM in data set [2]. Besides, the result in the data set listed under Cavia porcellus was inactive. Moreover, the solubility result in data set [3] was “Insoluble”.

`C[C@H]1O[C@@H](O[C@H]2[C@@H](O)C[C@H](O[C@H]3[C@@H](O)C[C@H](O[C@H]4CC[C@@]5(C)[C@H](CC[C@@H]6[C@@H]5CC[C@]5(C)[C@@H](C7=CC(=O)OC7)CC[C@]65O)C4)O[C@@H]3C)O[C@@H]2C)C[C@H](O)[C@@H]1O` [DIGITOXIN]: the IC50 in data set [1] was found to be 240 nM; in data set [2], 700 nM.

`C[C@]12CC[C@H](O)C[C@H]1CC[C@@H]1[C@@H]2CC[C@]2(C)[C@@H](C3=CC(=O)OC3)CC[C@]12O` [DIGITOXIGENIN]: the IC50 in data set [1] came out at 500 nM; in data set [2], 460 nM.

Source of the values: ChEMBL document CHEMBL3271976, “Cardenolide analogues. 2. 22-Methylenecard-14-enolides” (J Med Chem, 1977).
